Legend:
[1] = substrate: C=CCSS/C=C\C[S+]([O-])CC=C; assay: (§1) Km value determined against human Glutathione reductase (GR) by oxidation of NADPH
How it was run: (§2)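 Recombinant human glutathione reductase in GR assay buffer (phosphate, 200 mM KCl, 1 mM EDTA, pH 6.9) at 25 °C with 150 μM NADPH and ajoene or DATS as substrate. NADPH consumption read at 340 nm. Where GSH is present, it is added to the mixture. Controls held NADPH and enzyme only (intrinsic oxidase activity).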

[2] = substrate: C=CCSS/C=C/C[S+]([O-])CC=C; assay: as §1; how it was run: as §2
[3] = substrate: C=CCSSSCC=C; assay: as §1; how it was run: as §2
[4] = substrate: C=CCSS/C=C\C[S+]([O-])CC=C; assay: (§3) Km value determined against Trypanothione reductase (TR); conditions: Trypanosoma cruzi
How it was run: (§4)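 T. cruzi trypanothione reductase, recombinant, with NADPH and ajoene as substrate in TR assay buffer (40 mM Hepes, 1 mM EDTA, pH 7.5) at 25 °C. NADPH oxidation followed as absorbance decrease at 340 nm. Controls held only NADPH and enzyme, giving the intrinsic oxidase activity.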

[5] = substrate: C=CCSS/C=C/C[S+]([O-])CC=C; assay: as §3; conditions: Trypanosoma cruzi; how it was run: as §4
[6] = substrate: C=CCSS/C=C/C[S+]([O-])CC=C; assay: Kcat value determined against Trypanothione reductase (TR) by oxidation of NADPH; conditions: Trypanosoma cruzi; how it was run: as §4
[7] = substrate: C=CCSS/C=C\C[S+]([O-])CC=C; assay: Km value determined against Trypanothione reductase (TR) by oxidation of NADPH; conditions: Trypanosoma cruzi

| Protein | Km [1] | Km [2] | Km [3] | Km [4] | Km [5] | Km [6] | Km [7] |
| --- | --- | --- | --- | --- | --- | --- | --- |
| Glutathione reductase, mitochondrial (Homo sapiens), P00390 (protein) MALLPRALSAGAGPSWRRAARAFRGFLLLLPEPAALTRALSRAMACRQEPQPQGPPPAAGAVASYDYLVIGGGSGGLASARRAAELGARAAVVESHKLGGTCVNVGCVPKKVMWNTAVHSEFMHDHADYGFPSCEGKFNWRVIKEKRDAYVSRLNAIYQNNLTKSHIEIIRGHAAFTSDPKPTIEVSGKKYTAPHILIATGGMPSTPHESQIPGASLGITSDGFFQLEELPGRSVIVGAGYIAVEMAGILSALGSKTSLMIRHDKVLRSFDSMISTNCTEELENAGVEVLKFSQVKEVKKTLSGLEVSMVTAVPGRLPVMTMIPDVDCLLWAIGRVPNTKDLSLNKLGIQTDDKGHIIVDEFQNTNVKGIYAVGDVCGKALLTPVAIAAGRKLAHRLFEYKEDSKLDYNNIPTVVFSHPPIGTVGLTEDEAIHKYGIENVKTYSTSFTPMYHAVTKRKTKCVMKMVCANKEEKVVGIHMQGLGCDEMLQGFAVAVKMGATKADFDNTVAIHPTSSEELVTLR | 380 µM | 800 µM | 160 µM |  |  |  |  |
| Trypanothione reductase (Trypanosoma cruzi), P28593 (protein) MMSKIFDLVVIGAGSGGLEAAWNAATLYKKRVAVIDVQMVHGPPFFSALGGTCVNVGCVPKKLMVTGAQYMEHLRESAGFGWEFDRTTLRAEWKKLIAVKDEAVLNINKSYEEMFRDTEGLEFFLGWGSLESKNVVNVRESADPASAVKERLETENILLASGSWPHMPNIPGIEHCISSNEAFYLPEPPRRVLTVGGGFISVEFAGIFNAYKPKDGQVTLCYRGEMILRGFDHTLREELTKQLTANGIQILTKENPAKVELNADGSKSVTFESGKKMDFDLVMMAIGRSPRTKDLQLQNAGVMIKNGGVQVDEYSRTNVSNIYAIGDVTNRVMLTPVAINEAAALVDTVFGTNPRKTDHTRVASAVFSIPPIGTCGLIEEVASKRYEVVAVYLSSFTPLMHNISGSKYKTFVAKIITNHSDGTVLGVHLLGDNAPEIIQGVGICLKLNAKISDFYNTIGVHPTSAEELCSMRTPSYYYVKGEKMEKPSEASL |  |  |  | ≥ 2000 µM | > 2000 µM | > 2000 µM | > 2000 µM |
